Results from ChEMBL document CHEMBL4680184, “Simple amphiphilic α-hydrazido acids: Rational design, synthesis, and in vitro bioactivity profile of a novel class of potential antimicrobial compounds” (Eur J Med Chem, 2020).
Values after ≈ are worked out from the molar mass of the structure shown.

Experiments:
[1] = tested on: Staphylococcus aureus; assay: Antibacterial activity against Staphylococcus aureus ATCC 29213 assessed as inhibition of visible growth after 24 hrs by broth microdilution method; type: functional
How it was run: (§1)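 Compounds dissolved in sterile water at the highest achievable concentration, then serially diluted in Mueller-Hinton II broth per CLSI broth microdilution. Strains grown 6 h in BHI, diluted in MHII to 1 × 10^6 cfu/mL final. Aerobic incubation 37 °C, 24 h; tetracycline internal control; bacteria-only growth controls. MIC = lowest concentration with no visible growth; triplicate.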

[2] = Retention time of the compound by RP-HPLC analysis; type: physicochemical
How it was run: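 RP-HPLC on C18 column (5 µm, 200 × 4.6 mm), 0.5 mL/min; hydrochlorides at 0.5–1 mg/mL in water:2-propanol 70:30, gradient to 10:90 over 40 min, then 20 min at 10:90. Adjusted retention time = instrumental retention time minus hold-up time.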

[3] = tested on: Pseudomonas aeruginosa; assay: Antibacterial activity against Pseudomonas aeruginosa ATCC 27853 assessed as inhibition of visible growth after 24 hrs by broth microdilution method; type: functional; how it was run: as §1
[4] = Hemolytic activity against human erythrocytes measured after 1 hr by microplate reader based spectrophotometric analysis; type: ADME, cell-based, Erythrocyte
How it was run: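 Heparinized fresh human blood washed three times in PBS pH 7.4 (1000 g, 10 min), resuspended ~20 vol %. Equal volume with 1:2 serial dilutions of compound in PBS, 1 h at 37 °C; PBS and 0.2 vol % Triton X-100 controls. Supernatant diluted 1:60, A350 read. HC50 from three- or four-parameter Hill fit; mean of three replicates.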

[5] = Therapeutic index, ratio of HC50 for human erythrocytes to MIC for Staphylococcus aureus ATCC 29213; type: toxicity; settings: read-out: TI
[6] = Therapeutic index, ratio of HC50 for human erythrocytes to MIC for Escherichia coli ATCC 25922; type: toxicity; settings: read-out: TI
[7] = tested on: Enterococcus faecium; assay: Antibacterial activity against Enterococcus faecium 135562 (35C) assessed as inhibition of visible growth after 24 hrs by broth microdilution method; type: functional; how it was run: as §1
[8] = tested on: Escherichia coli; assay: Antibacterial activity against Escherichia coli ATCC 25922 assessed as inhibition of visible growth after 24 hrs by broth microdilution method; type: functional; how it was run: as §1
[9] = tested on: Enterococcus faecalis; assay: Antibacterial activity against Enterococcus faecalis ATCC 29212 assessed as inhibition of visible growth after 24 hrs by broth microdilution method; type: functional; how it was run: as §1
[10] = tested on: Staphylococcus aureus; assay: Antibacterial activity against linezolid-methicillin-resistant Staphylococcus aureus AOUC 0915 assessed as inhibition of visible growth after 24 hrs by broth microdilution method; type: functional
How it was run: (§2)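 Broth microdilution per CLSI: strains grown 6 h in BHI broth, diluted in Mueller-Hinton II broth to 1 × 10^6 cfu/mL, mixed 1:1 with serial dilutions of compound in MHII (compounds dissolved in sterile water); aerobic incubation 37 °C, 24 h. MIC = lowest concentration with no visible growth. Tetracycline internal control; triplicate.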

[11] = tested on: Enterococcus faecalis; assay: Antibacterial activity against Enterococcus faecalis ATCC 29212; type: functional; how it was run: as §1
[12] = tested on: Staphylococcus aureus; assay: Antibacterial activity against Staphylococcus aureus ATCC 29213; type: functional; how it was run: as §2
[13] = tested on: Escherichia coli; assay: Antibacterial activity against Escherichia coli ATCC 25922; type: functional; how it was run: as §2
[14] = tested on: Escherichia coli; assay: Antibacterial activity against gentamicin-colistin-resistant Escherichia coli 288328 assessed as inhibition of visible growth after 24 hrs by broth microdilution method; type: functional; how it was run: as §2

Molecule | MIC [1] | Retention_time [2] | MIC [3] | HC50 at 1 h [4] | selectivity ratio [5] | selectivity ratio [6] | MIC [7] | MIC [8] | MIC [9] | MIC [10] | MIC [11] | MIC [12] | MIC [13] | MIC [14]
CCCCCCCCNC(=O)CN(NC(=O)OCc1ccccc1)C(=O)CN.Cl | 64 µg/mL | 14.3 min | 128 µg/mL | 189 µg/mL | 3 | 3 | 64 µg/mL | 64 µg/mL | 128 µg/mL | – | – | – | – | –
CCCCCCCCCCCCCCCCCCNC(=O)CN(NC(=O)CCCCCCCCCCCCCCCCC)C(=O)CN.Cl | – | 41.8 min | – | – | – | – | – | – | – | – | – | – | – | –
CCCCCCCCNC(=O)CN(C(=O)CN)N(C)C(C)=O | 2050 µg/mL (≈ 6510 µM) | 9.1 min | 2050 µg/mL (≈ 6510 µM) | – | – | – | 1020 µg/mL (≈ 3260 µM) | 2050 µg/mL (≈ 6510 µM) | 1020 µg/mL (≈ 3260 µM) | – | – | – | – | –
CCCCCCCC(=O)NN(CC(=O)NCCC)C(=O)CN.Cl | 1020 µg/mL | 5.2 min | 2050 µg/mL | 433 µg/mL | 0.4 | 0.4 | 1020 µg/mL | 1020 µg/mL | 1020 µg/mL | – | – | – | – | –
CCCCCCCCCCCCCCCCCC(=O)NN(CC(=O)NCCCCCCCC)C(=O)CN.Cl | 128 µg/mL | 32.2 min | 512 µg/mL | 200 µg/mL | 1.6 | 0.4 | 64 µg/mL | 512 µg/mL | 512 µg/mL | – | – | – | – | –
COc1cccc(OC)c1C(=O)N[C@@H]1C(=O)N2[C@@H]1SC(C)(C)[C@@H]2C(=O)O [METHICILLIN] | – | – | – | – | – | – | – | – | – | > 1020 µg/mL | > 16 µg/mL | 0.5 µg/mL (≈ 1.31 µM) | – | –
CCCCCCCCCCCCCCCCCC(=O)NN(CC(=O)NCCCCCCCCCCCC)C(=O)CN.Cl | 256 µg/mL | 35.8 min | 512 µg/mL | 124 µg/mL | 0.5 | 0.2 | 256 µg/mL | 512 µg/mL | 512 µg/mL | – | – | – | – | –
CCCCCCCCNC(=O)CN(NC(=O)C(C)(C)C)C(=O)CN.Cl | 512 µg/mL | 11.7 min | 512 µg/mL | 775 µg/mL | 1.5 | 3 | 256 µg/mL | 256 µg/mL | 256 µg/mL | – | – | – | – | –
CCCCCCCCCCCCNC(=O)CN(NC(C)=O)C(=O)CN.Cl | 64 µg/mL | 17.5 min | 64 µg/mL | 127 µg/mL | 2 | 2 | 32 µg/mL | 64 µg/mL | 32 µg/mL | – | – | – | – | –
CCCCCCCCCCCCCCCCCCNC(=O)CN(NC(=O)CCCCCCCCCCC)C(=O)CN.Cl | 256 µg/mL | 35.9 min | 512 µg/mL | 364 µg/mL | 1.4 | < 0.7 | 512 µg/mL | > 512 µg/mL | 512 µg/mL | – | – | – | – | –
CCCCCCCCCCCCNC(=O)CN(C(=O)CN)N(C)C(C)=O | 64 µg/mL (≈ 173 µM) | 17.1 min | 256 µg/mL (≈ 691 µM) | – | – | – | 32 µg/mL (≈ 86.4 µM) | 128 µg/mL (≈ 345 µM) | 32 µg/mL (≈ 86.4 µM) | – | – | – | – | –
CCCCCCCCCCCCNC(=O)CN(C(=O)CN)N(C)C(=O)OCc1ccccc1 | 8 µg/mL (≈ 17.3 µM) | 20.7 min | 512 µg/mL (≈ 1110 µM) | – | – | – | 8 µg/mL (≈ 17.3 µM) | 64 µg/mL (≈ 138 µM) | 8 µg/mL (≈ 17.3 µM) | – | – | – | – | –
CCCCCCCCCCCCCCCCCCNC(=O)CN(NC(C)=O)C(=O)CN.Cl | 256 µg/mL | 28 min | 512 µg/mL | 228 µg/mL | 0.9 | 0.5 | 32 µg/mL | 512 µg/mL | 32 µg/mL | – | – | – | – | –
CCCCCCCCCCCCNC(=O)CN(NC(=O)OCc1ccccc1)C(=O)CN.Cl | 8 µg/mL | 21.2 min | 128 µg/mL | 86 µg/mL | 11 | 2.7 | 8 µg/mL | 32 µg/mL | 16 µg/mL | – | – | – | – | –
CCCCCCCCCCCCNC(=O)CN(C(=O)CN)N(C)C(=O)C(C)(C)C | 16 µg/mL (≈ 38.8 µM) | 18.9 min | 512 µg/mL (≈ 1240 µM) | – | – | – | 16 µg/mL (≈ 38.8 µM) | 64 µg/mL (≈ 155 µM) | 16 µg/mL (≈ 38.8 µM) | – | – | – | – | –
CCCCCCCCCCCCCCCCCCNC(=O)CN(NC(=O)CCCCCCC)C(=O)CN.Cl | > 256 µg/mL | 33.1 min | > 256 µg/mL | 267 µg/mL | < 1 | < 1 | > 256 µg/mL | > 256 µg/mL | > 256 µg/mL | – | – | – | – | –
CCCCCCCCNC(=O)CN(C(=O)CN)N(C)C(=O)OCc1ccccc1 | 128 µg/mL (≈ 315 µM) | 13.8 min | 256 µg/mL (≈ 630 µM) | – | – | – | 128 µg/mL (≈ 315 µM) | 128 µg/mL (≈ 315 µM) | 128 µg/mL (≈ 315 µM) | – | – | – | – | –
CCCCCCCCCCCCNC(=O)CN(NC(=O)CCCCCCCCCCC)C(=O)CN.Cl | > 128 µg/mL | 29.1 min | > 128 µg/mL | 438 µg/mL | < 3.4 | < 3.4 | 128 µg/mL | > 128 µg/mL | 128 µg/mL | – | – | – | – | –
CCCNC(=O)CN(NC(=O)OCc1ccccc1)C(=O)CN.Cl | 512 µg/mL | 3.4 min | 512 µg/mL | 775 µg/mL | 1.5 | 1.5 | 512 µg/mL | 512 µg/mL | 1020 µg/mL | – | – | – | – | –
CCCCCCCCCCCCCCCCCCNC(=O)CN(NC(=O)OCc1ccccc1)C(=O)CN.Cl | 512 µg/mL | 30.9 min | 512 µg/mL | 243 µg/mL | 0.5 | 0.5 | 256 µg/mL | 512 µg/mL | 512 µg/mL | – | – | – | – | –
CCCCCCCCCCCCNC(=O)CN(NC(=O)CCCCCCC)C(=O)CN.Cl | 64 µg/mL | 24 min | 512 µg/mL | 367 µg/mL | 5.7 | 1.4 | 16 µg/mL | 256 µg/mL | 32 µg/mL | – | – | – | – | –
CCCCCCCCNC(=O)CN(C(=O)CN)N(C)C(=O)C(C)(C)C | 512 µg/mL (≈ 1440 µM) | 11.7 min | 512 µg/mL (≈ 1440 µM) | – | – | – | 512 µg/mL (≈ 1440 µM) | 256 µg/mL (≈ 718 µM) | 512 µg/mL (≈ 1440 µM) | – | – | – | – | –
CCCCCCCCNC(=O)CN(NC(C)=O)C(=O)CN.Cl | 128 µg/mL | 9.3 min | 256 µg/mL | 223 µg/mL | 1.7 | 0.9 | 128 µg/mL | 256 µg/mL | 256 µg/mL | – | – | – | – | –
CCCCCCCCCCCC(=O)NN(CC(=O)NCCC)C(=O)CN.Cl | 64 µg/mL | 16.6 min | 64 µg/mL | 167 µg/mL | 2.6 | 2.6 | 64 µg/mL | 64 µg/mL | 64 µg/mL | – | – | – | – | –
GENTAMICIN | – | – | – | – | – | – | – | – | – | – | 4 µg/mL | 0.12 µg/mL | 0.25 µg/mL | 128 µg/mL
CCCCCCCCCCCCCCCCCC(=O)NN(CC(=O)NCCC)C(=O)CN.Cl | 64 µg/mL | 26.5 min | 512 µg/mL | 234 µg/mL | 3.7 | 0.5 | 16 µg/mL | 512 µg/mL | 32 µg/mL | – | – | – | – | –
CCCCCCCCNC(=O)CN(NC(=O)c1ccccc1)C(=O)CN.Cl | 128 µg/mL | 12.3 min | 128 µg/mL | 368 µg/mL | 2.9 | 2.9 | 128 µg/mL | 128 µg/mL | 128 µg/mL | – | – | – | – | –
CCCCCCCCCCCC(=O)NN(CC(=O)NCCCCCCCC)C(=O)CN.Cl | 64 µg/mL | 23.5 min | 128 µg/mL | 486 µg/mL | 7.6 | 3.8 | 8 µg/mL | 128 µg/mL | 16 µg/mL | – | – | – | – | –
CCCNC(=O)CN(NC(C)=O)C(=O)CN.O=C(O)C(F)(F)F | 1020 µg/mL | 0.3 min | 2050 µg/mL | 2700 µg/mL | 2.6 | 1.3 | 2050 µg/mL | 2050 µg/mL | 2050 µg/mL | – | – | – | – | –
